Experimental data as given in ChEMBL document CHEMBL1177667, “Novel anti-viability ceramide analogs: design, synthesis, and structure-activity relationship studies of substituted (S)-2-(benzylideneamino)-3-hydroxy-N-tetradecylpropanamides” (Bioorg Med Chem, 2010).

Assays:
[1] = Cytotoxicity against human MCF-7TN-R cells assessed as reduction in cell viability after 24 hrs by MTT assay; type: functional, cell-based
HEK293 = assay: Cytotoxicity against HEK293 cells assessed as reduction in cell viability; type: cell-based; conditions: Homo sapiens
Procedure, shortened: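 MTT viability assay on non-tumorigenic human kidney cells, run by the same protocol as the breast cancer line. Cells were seeded at […] per well in phenol-free DMEM with 5% FBS and left to adhere overnight. Compounds were given at 0.1–100 µM for 24 h, then MTT (5 mg/mL) for 4 h. Cells were lysed in 20% SDS/50% DMF and read at 550 nm (reference 630 nm). Mean ±SE of four independent experiments.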

SMILES | IC50 [1] [µM] | IC50 (HEK293) [µM]
CCCCCCCCCCCCCCNC(=O)[C@H](CO)/N=C/c1cccc([N+](=O)[O-])c1 | 104 | 82.7
CCCCCCCCCCCCCCNC(=O)[C@H](CO)/N=C/c1ccccc1Cl | 10.3 | 94.9
CCCCCCCCCCCCCCNC(=O)[C@H](CO)/N=C/c1cccc(O)c1 | 32.6 | 77.5
CCCCCCCCCCCCCCNC(=O)[C@H](CO)/N=C/c1ccccc1 | 7.67 | 
CCCCCCCCCCCCCCNC(=O)[C@H](CO)NCc1ccccc1OC | 100 | 
CCCCCCCCCCCCC/C=C/[C@@H](O)[C@H](CO)NC(=O)CCCCCCC | 8.59 | 
CCCCCCCCCCCCCCNC(=O)[C@H](CO)/N=C/c1ccccc1C | 87.7 | 81.1
CCCCCCCCCCCCCCNC(=O)[C@H](CO)NCc1ccccc1O | 75.3 | 
CCCCCCCCCCCCCCNC(=O)[C@H](CO)/N=C/c1ccc([N+](=O)[O-])cc1 | 216 | 49.5
CCCCCCCCCCCCCCNC(=O)[C@H](CO)/N=C/c1ccc(Cl)cc1 | 27.5 | 77.7
CCCCCCCCCCCCCCNC(=O)[C@H](CO)/N=C/c1cccc(OC)c1 | 31.2 | 77.3
CCCCCCCCCCCCCCNC(=O)[C@H](CO)/N=C/c1ccccc1OC | 12.5 | 79.2
CCCCCCCCCCCCCCNC(=O)[C@H](CO)/N=C/c1cccc(C)c1 | 82.9 | 51.1
CCCCCCCCCCCCCCNC(=O)[C@H](CO)NCc1ccccc1[N+](=O)[O-] | 29.4 | 
CCCCCCCCCCCCCCNC(=O)[C@H](CO)/N=C/c1cccc(Cl)c1 | 24.1 | 77
CCCCCCCCCCCCCCNC(=O)[C@H](CO)/N=C/c1ccc(O)cc1 | 19.3 | 71.7
CCCCCCCCCCCCCCNC(=O)[C@H](CO)/N=C/c1ccc(OC)cc1 | 28.1 | 81.7
CCCCCCCCCCCCCCNC(=O)[C@H](CO)NCc1ccccc1Cl | 43.7 | 
CCCCCCCCCCCCCCNC(=O)[C@H](CO)/N=C/c1ccc(C)cc1 | 102 | 47.3
CCCCCCCCCCCCCCNC(=O)[C@H](CO)/N=C/c1ccccc1[N+](=O)[O-] | 21.7 | 82.6
CCCCCCCCCCCCCCNC(=O)[C@H](CO)/N=C/c1ccccc1O | 19 | 80.8
